Here are results for one molecule from ChEMBL document CHEMBL1151777, “Quantitating the concentration of Py-Im polyamide-fluorescein conjugates in live cells” (Bioorg Med Chem Lett, 2008).

The source made the active and inactive calls. No cut-off for these calls is given here.

In data set [1] the test system is HeLa. In words: Drug level in human HeLa cells at 2 uM after 12 to 14 hrs flow cytometry. In kind it is ADME, cell-based. In short, it runs like this:
(§1)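 Cells at 1.33×10^5 cells/mL grown 24 h, medium replaced, polyamide added at 0, 0.4, 2 or 10 μM final, 12-14 h at 37°C, 5% CO2. Washed, resuspended in HBSS at 5×10^5 cells/mL. 10,000 cells per sample read in the fluorescein channel. Fluorophores per cell interpolated from a linear curve of the five highest Rainbow bead peaks, then divided by a modeled nuclear volume of 1×10^-12 L (cylinder, radius 10 µm, height 5 µm).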
(Flow cytometry measures light scatter and fluorescence of single cells or particles in a stream.)

The test system of data set [2] is HeLa. In words: Drug level in human HeLa cells at 10 uM after 12 to 14 hrs flow cytometry. It is filed as ADME, cell-based. The method, boiled down:
as §1

In data set [3] the test system is U-251. In words: Drug level in human U251 cells at 0.4 uM after 12 to 14 hrs flow cytometry. Particulars: u-251, 0.4 µM. It is filed as ADME, cell-based. The method, boiled down: as §1
Another data set relates to DNA. In words: Binding affinity to calf thymus DNA at 2 uM assessed as fluorescence enhancement by steady-state fluorimetry relative to control. It is filed as nucleic-acid assay. The following applies: Bos taurus. The method, boiled down: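 Sonicated calf thymus DNA serially diluted in supplemented medium (0 to 1000 μM bp), polyamide at 2 μM final. Excitation 490 nm, emission scanned 500-650 nm, 2 nm slits, room temperature. Enhancement taken as the DNA-bound fluorescence relative to the DNA-free emission.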

For data set [4], the system named is HeLa. In words: Cytotoxicity against human HeLa cells assessed as cell viability by trypan blue assay. It is filed as functional. The method, boiled down: (§2)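 Following 12-14 h polyamide exposure (0, 0.4, 2 or 10 μM final) at 37°C, 5% CO2, cells were trypsinized, pelleted and resuspended in HBSS (no Mg2+/Ca2+, 2.5 mg/mL BSA, 10 mM HEPES, pH 7.0-7.2). Viability was checked by trypan blue staining before flow cytometry.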

Data set [5] relates to U-251. In words: Cytotoxicity against human U251 cells assessed as cell viability by trypan blue assay. It is filed as functional. In short, it runs like this:
as §2

Data set [6] has as its system HeLa. In words: Inhibition of VEGF expression in human HeLa cells by quantitative RT-PCR. In kind it is functional, cell-based.
Data set [7] deals with U-251. In words: Drug level in human U251 cells at 10 uM after 12 to 14 hrs flow cytometry. It is filed as ADME, cell-based. Particulars: u-251, 10 µM. The method, boiled down: as §1
The subject of data set [8] is HeLa. In words: Drug level in human HeLa cells at 0.4 uM after 12 to 14 hrs flow cytometry. In kind it is ADME, cell-based. In short, it runs like this: as §1
Data set [9] concerns U-251. In words: Induction of nuclear localization in human U251 cells at 2 uM after 12 to 14 hrs by confocal laser scanning microscopy. In kind it is functional, cell-based. In short, it runs like this: (§3)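 Live cells were incubated 12-14 h at 37°C, 5% CO2 with 2 µM polyamide and imaged directly by confocal microscopy with fluorescein filters. Nuclear staining was scored qualitatively against medium fluorescence; a positive score means nuclear signal exceeds that of the medium.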

Data set [10] can be described thus: Drug uptake in nucleus of human U251 cells at 2 uM after 12 to 14 hrs by confocal microscopy in presence of calf thymus DNA. In kind it is ADME, cell-based. Particulars: u-251, 2 µM. The method, boiled down:
(§4)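 Cells grown 24 h in glass-bottom dishes, then given 2 µM polyamide in fresh medium for 12-14 h at 37°C, 5% CO2, and imaged live with a 40× oil objective using fluorescein filters. Calibration standards were polyamide serial dilutions in medium with 500 μM bp sonicated calf thymus DNA. Nuclear concentration was interpolated from the linear calibration curve. At least three images per condition, at least ten cells per image; cell cycles unsynchronized.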

Data set [11] deals with U-251. In words: Drug level in human U251 cells at 2 uM after 12 to 14 hrs flow cytometry. The following applies: u-251, 2 µM. It is filed as ADME, cell-based. The method, boiled down:
as §1

Data set [12] concerns HeLa. In words: Induction of nuclear localization in human HeLa cells at 2 uM after 12 to 14 hrs by confocal laser scanning microscopy. In kind it is functional, cell-based. The method, boiled down: as §3
A short description of data set [13]: Binding affinity to DNA 5'WTWCGW3' sequence. The method, boiled down:
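Labeled DNA equilibrated with polyamide 14-16 h at 22°C in 10 mM Tris-HCl, 10 mM KCl, 10 mM MgCl2, 5 mM CaCl2, pH 7.0, then cleaved with DNase I. Binding isotherms built from normalized theta values.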

A short description of data set [14]: Drug uptake in nucleus of human HeLa cells at 2 uM after 12 to 14 hrs by confocal microscopy in presence of calf thymus DNA. It is filed as ADME, cell-based. In short, it runs like this: as §4

Consider `Cn1cc(NC(=O)c2cc(NC(=O)c3nc(NC(=O)c4cc(NC(=O)[C@H](N)CCNC(=O)c5nc(NC(=O)c6cc(NC(=O)c7cc(NC(=O)c8sccc8Cl)cn7C)cn6C)cn5C)cn4C)cn3C)cn2C)cc1C(=O)NCCC(=O)NCCCNC(=S)Nc1ccc(-c2c3ccc(=O)cc-3oc3cc(O)ccc23)c(C(=O)O)c1`, for which the Drug uptake turned out to be 0.09 µM in the data set on HeLa [1]; 0.2 µM with HeLa [2]; 0.09 µM in the data set with U-251 [3]; 0.84 µM in the data set on U-251 [7]; 0.02 µM with HeLa [8]; 1.6 µM in data set [10]. In addition, the Drug uptake is 0.34 µM in the data set with U-251 [11] and 0.5 µM in [14]. Moreover, the fold change (FC) with DNA is 14. For the same molecule, the Activity in the data set with HeLa [4] and in the data set on U-251 [5] was over 95% each time. Moreover, the outcome in the data set with HeLa [6], with U-251 [9] and in the data set with HeLa [12] was Active. The same molecule had a Ka in data set [13] of 3.8 ×10⁹ /M.
